Assay results as given in ChEMBL document CHEMBL5252534, “Discovery of a Noncovalent, Mutant-Selective Epidermal Growth Factor Receptor Inhibitor” (J Med Chem, 2016).
≈ marks a conversion by molar mass, not a printed value.

Tests used:
[1] = biological target: T1, Epidermal growth factor receptor (Homo sapiens, UniProt P00533, 746-750DEL); assay: Inhibition of human EGFR del (746 to 750) mutant assessed as apparent inhibition constant using Fl-EEPLYWSFPAKKK-CONH2 as substrate preincubated for 30 mins followed by addition of substrate and measured after 30 mins by Morrison plot analysis; conditions: read-out: Ki(app)
Procedure, shortened: (§1)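 Biochemical kinase Ki determination; reported values are geometric means of at least two independent experiments.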

[2] = biological target: T2, Epidermal growth factor receptor (Homo sapiens, UniProt P00533); assay: Inhibition of wild type human EGFR assessed as apparent inhibition constant using Fl-EEPLYWSFPAKKK-CONH2 as substrate preincubated for 30 mins followed by addition of substrate and measured after 30 mins by Morrison plot analysis; conditions: read-out: Ki(app)
Target sequence in this assay (P00533 whole entry, the tested form may be a part): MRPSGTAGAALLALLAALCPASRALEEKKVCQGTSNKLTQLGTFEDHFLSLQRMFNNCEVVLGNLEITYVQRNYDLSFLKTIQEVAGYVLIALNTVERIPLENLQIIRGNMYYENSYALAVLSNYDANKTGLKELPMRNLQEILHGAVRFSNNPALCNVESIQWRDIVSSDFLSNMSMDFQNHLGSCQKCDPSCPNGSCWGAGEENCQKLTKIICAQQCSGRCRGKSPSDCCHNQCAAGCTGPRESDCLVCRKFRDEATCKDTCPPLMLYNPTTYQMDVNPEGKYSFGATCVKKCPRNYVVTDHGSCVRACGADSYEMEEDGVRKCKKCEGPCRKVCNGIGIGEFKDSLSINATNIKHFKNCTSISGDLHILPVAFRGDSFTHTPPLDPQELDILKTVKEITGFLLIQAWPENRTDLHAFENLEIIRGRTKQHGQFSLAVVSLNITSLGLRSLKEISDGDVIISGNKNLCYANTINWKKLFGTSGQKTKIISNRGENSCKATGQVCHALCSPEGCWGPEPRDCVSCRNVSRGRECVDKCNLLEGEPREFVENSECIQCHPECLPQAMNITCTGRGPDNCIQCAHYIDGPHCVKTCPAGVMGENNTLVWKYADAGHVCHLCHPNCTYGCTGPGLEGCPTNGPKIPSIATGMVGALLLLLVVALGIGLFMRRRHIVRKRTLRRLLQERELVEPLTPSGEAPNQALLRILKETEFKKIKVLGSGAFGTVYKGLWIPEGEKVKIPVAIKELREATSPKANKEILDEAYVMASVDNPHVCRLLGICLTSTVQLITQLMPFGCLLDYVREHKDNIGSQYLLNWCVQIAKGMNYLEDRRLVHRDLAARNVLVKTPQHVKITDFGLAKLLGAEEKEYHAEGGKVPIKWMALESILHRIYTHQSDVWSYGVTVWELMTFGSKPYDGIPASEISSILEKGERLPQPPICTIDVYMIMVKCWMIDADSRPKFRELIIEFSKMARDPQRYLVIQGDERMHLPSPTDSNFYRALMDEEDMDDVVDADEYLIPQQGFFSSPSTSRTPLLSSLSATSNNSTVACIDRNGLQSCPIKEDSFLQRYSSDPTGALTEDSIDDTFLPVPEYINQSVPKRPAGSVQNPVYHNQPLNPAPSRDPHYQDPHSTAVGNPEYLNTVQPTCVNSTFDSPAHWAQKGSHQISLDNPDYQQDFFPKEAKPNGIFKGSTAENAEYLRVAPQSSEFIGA

[3] = biological target: T3, Epidermal growth factor receptor (Homo sapiens, UniProt P00533, 746-750DEL/T790M); assay: Inhibition of human EGFR T790M/del (746 to 750 residues) mutant assessed as apparent inhibition constant using Fl-EEPLYWSFPAKKK-CONH2 peptide as substrate preincubated for 30 mins followed by addition of substrate and measured after 30 mins by Morrison plot analysis; conditions: read-out: Ki(app); procedure, shortened: as §1
[4] = biological target: T4, Epidermal growth factor receptor (Homo sapiens, UniProt P00533, L858R/T790M); assay: Inhibition of human EGFR T790M/L858R double mutant assessed as apparent inhibition constant using Fl-EEPLYWSFPAKKK-CONH2 as peptide substrate preincubated for 30 mins followed by addition of substrate and measured after 30 mins by Morrison plot analysis; conditions: read-out: Ki(app)
[5] = Aqueous kinetic solubility of compound in PBS buffer at pH 7.4 at 100 uM incubated for 24 hrs by LC/CLND analysis; type: physicochemical; conditions: read-out: Kinetic_solubility
Procedure, shortened: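 Kinetic aqueous solubility measured at pH 7.4.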

[6] = Apparent permeability across apical to basolateral side in dog MDCK cells; type: ADME, cell-based, Canis lupus familiaris
[7] = biological target: Epidermal growth factor receptor (Homo sapiens, UniProt P00533, L858R); assay: Inhibition of human EGFR L858R mutant assessed as apparent inhibition constant using Fl-EEPLYWSFPAKKK-CONH2 peptide as substrate preincubated for 30 mins followed by addition of substrate and measured after 30 mins by Morrison plot analysis; conditions: read-out: Ki(app); procedure, shortened: as §1
[8] = biological target: T4, Epidermal growth factor receptor; type: cell-based, NCI-H1975
[9] = Clearance in human liver microsomes; type: ADME, Microsome
Procedure, shortened: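 Incubation with human liver microsomes; intrinsic clearance scaled to predicted hepatic clearance as Clhep = (Q × Clint)/(Q + Clint), where Q is liver blood flow.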

[10] = Clearance in human hepatocyte; type: ADME, cell-based; conditions: hepatocytes
Procedure, shortened: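 Cryopreserved human hepatocytes used; intrinsic clearance converted to predicted hepatic clearance as (Q × Clint)/(Q + Clint) using liver blood flow Q.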

[11] = biological target: T2, Epidermal growth factor receptor; assay: Inhibition of EGFR autophosphorylation in human NCI-H292 cells harboring harboring wild type EGFR preincubated for 60 mins followed by EGF stimulation and measured after 8 mins by SULFO-TAG based electrochemiluminescent assay; type: cell-based
[12] = biological target: T3, Epidermal growth factor receptor; type: cell-based, PC-9/ER1
[13] = biological target: T1, Epidermal growth factor receptor; type: cell-based, PC-9

T4 sequence (P00533 25-1210 T790M/L858R limits assumed): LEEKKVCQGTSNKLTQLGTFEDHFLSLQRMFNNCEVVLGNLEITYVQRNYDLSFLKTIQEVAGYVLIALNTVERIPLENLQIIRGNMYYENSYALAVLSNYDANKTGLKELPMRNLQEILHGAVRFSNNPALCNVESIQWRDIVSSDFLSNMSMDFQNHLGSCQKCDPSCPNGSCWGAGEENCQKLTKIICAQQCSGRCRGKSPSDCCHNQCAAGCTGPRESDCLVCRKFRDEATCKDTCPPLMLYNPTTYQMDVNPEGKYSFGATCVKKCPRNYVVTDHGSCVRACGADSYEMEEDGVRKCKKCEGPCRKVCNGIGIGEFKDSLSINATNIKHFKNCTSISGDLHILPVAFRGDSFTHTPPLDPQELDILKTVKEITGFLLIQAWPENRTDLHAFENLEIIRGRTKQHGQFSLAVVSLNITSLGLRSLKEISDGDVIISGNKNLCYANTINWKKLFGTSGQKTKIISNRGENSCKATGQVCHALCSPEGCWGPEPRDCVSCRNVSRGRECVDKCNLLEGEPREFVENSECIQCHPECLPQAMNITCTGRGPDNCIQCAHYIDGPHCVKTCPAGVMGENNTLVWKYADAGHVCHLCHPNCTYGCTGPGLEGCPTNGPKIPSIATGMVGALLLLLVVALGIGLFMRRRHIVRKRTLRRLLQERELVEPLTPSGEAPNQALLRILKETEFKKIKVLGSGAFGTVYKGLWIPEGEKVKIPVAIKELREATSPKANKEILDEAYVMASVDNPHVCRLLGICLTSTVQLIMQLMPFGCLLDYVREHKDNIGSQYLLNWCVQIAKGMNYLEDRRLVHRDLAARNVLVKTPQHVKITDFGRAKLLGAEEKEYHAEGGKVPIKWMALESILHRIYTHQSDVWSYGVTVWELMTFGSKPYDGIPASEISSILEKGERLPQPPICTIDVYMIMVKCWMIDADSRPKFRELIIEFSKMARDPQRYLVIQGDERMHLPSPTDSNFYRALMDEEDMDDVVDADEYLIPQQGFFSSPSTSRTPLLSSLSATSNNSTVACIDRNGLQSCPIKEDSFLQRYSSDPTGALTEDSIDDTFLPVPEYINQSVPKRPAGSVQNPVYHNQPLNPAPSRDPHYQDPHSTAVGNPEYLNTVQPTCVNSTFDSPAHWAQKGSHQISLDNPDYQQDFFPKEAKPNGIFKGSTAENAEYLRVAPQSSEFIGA
T3 sequence (P00533 whole entry, looked up, stated change not applied, the tested form may be a part): as the sequence (P00533 whole entry, the tested form may be a part) above
T1 sequence (P00533 whole entry, looked up, stated change not applied): as the sequence (P00533 whole entry, the tested form may be a part) above

Ki [1]	Ki [2]	Ki [3]	Ki [4]	solubility kinetic at 24 h, 100 µM [5]	Papp A→B [6]	Ki [7]	IC50 [8]	CLhep predicted [9]	CLhep predicted [10]	IC50 [11]	IC50 [12]	IC50 [13]	Compound
2 nM	4.6 nM	2 nM	1.1 nM	7 µM (≈ 3.66 µg/mL)	2.3 ×10⁻⁶ cm/s	6.4 nM	–	–	–	–	–	–	CC(C)n1cc(C(=O)NC2COC2)c2cnc(Nc3ccnc(-c4cnn(S(=O)(=O)C5CC5)c4)n3)cc21
–	2 nM	–	< 0.6 nM	3 µM (≈ 1.53 µg/mL)	8.1 ×10⁻⁶ cm/s	–	19 nM	10 mL/min/kg	13 mL/min/kg	96 nM	8.1 nM	28 nM	CC(C)n1nc(N2CC(CO)C2)c2cnc(Nc3ccnc(-c4cnn(S(=O)(=O)C5CC5)c4)n3)cc21
–	1200 nM	–	34 nM	–	–	–	–	–	–	–	–	–	Cc1nc2cnc(Nc3ccnc(-c4cnn(CC5CC5)c4)n3)cc2n1C(C)C
38 nM	324 nM	3.5 nM	–	–	–	126 nM	–	–	–	–	–	–	Cc1nc2cnc(Nc3ccnc(-c4cnn(S(C)(=O)=O)c4)n3)cc2n1C(C)C
323 nM	167 nM	27 nM	5.3 nM	3 µM (≈ 1.23 µg/mL)	26 ×10⁻⁶ cm/s	363 nM	–	–	–	–	–	–	COC1CCN(c2nccc(Nc3cc4c(cn3)c(C(N)=O)cn4C(C)C)n2)CC1
1800 nM	896 nM	41 nM	3.6 nM	–	–	608 nM	–	–	–	–	–	–	CO[C@H]1CCN(c2nccc(Nc3cc4c(cn3)nc(C)n4C(C)C)n2)C[C@H]1F
–	< 531 nM	–	–	< 1 µM	3.9 ×10⁻⁶ cm/s	–	2400 nM	8.5 mL/min/kg	15 mL/min/kg	> 10000 nM	910 nM	3000 nM	CC(C)c1nn(C(C)C)c2cc(Nc3ccnc(-c4cnn(S(=O)(=O)C5CC5)c4)n3)ncc12
1.2 nM	7.8 nM	0.35 nM	1.1 nM	< 1 µM	4.5 ×10⁻⁶ cm/s	4.1 nM	–	–	–	–	–	–	CC(C)n1cc(C(N)=O)c2cnc(Nc3ccnc(-c4cnn(S(=O)(=O)C5CC5)c4)n3)cc21
–	–	–	–	2 µM (≈ 1.1 µg/mL)	19 ×10⁻⁶ cm/s	–	40 nM	9.9 mL/min/kg	7.8 mL/min/kg	580 nM	15 nM	57 nM	CC[C@@H](C)n1nc(N2CC(C(C)(C)O)C2)c2cnc(Nc3ccnc(-c4cnn(S(=O)(=O)C5CC5)c4)n3)cc21
